Shown are actives, neighbours in structure and some others; about 5.5% of the full set was active somewhere.
STAT3 blocker: inhibitors of IL-6 induced STAT3 signaling | 190,000 tested, 0.89% active | inhibition, % at 5.5 µM | AID 862 | U3A cells, IL-6 STAT3-luciferase reporter, luminescence; host cell line lacks STAT1;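 active = inhibition above the mean inhibition across all screened compounds plus 3 SD, cut at about 44% in these data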;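 note: 0% = DMSO only wells and 100% = 100 µM nifuroxazide control wells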
STAT1 act: activators of IFN-gamma induced STAT1 signaling; NIH 3T3 STAT1-luciferase reporter, luminescence; 100% = IFN-gamma alone, no compound; activation (% of control), % at 5.5 µM; 200,000 tested, 2.6% active;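 active = activation above the screen-wide mean activation plus 3 SD, cut at about 130% in these data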;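 note: raw ratio to IFN-gamma control signal so 100% means no change and 0% no light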
STAT1 blocker: inhibitors of IFN-gamma induced STAT1 signaling. NIH 3T3 STAT1-luciferase reporter, luminescence. inhibition, % at 5.5 µM. AID 920. 200,000 tested, 0.35% active;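 active = inhibition above a set limit, the mean inhibition across all tested compounds plus 3 SD, cut at about 34% in these data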;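 note: 0% = IFN-gamma with DMSO and 100% = IFN-gamma with 300 µM nifuroxazide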
Cl transport mod: modulates chloride dependent transport by human KCC2. 190,000 tested, 2.2% active. B-score of Tl+ flux slope (higher = more flux/activation; lower = inhibition) at 10 µM. Q9H2X9. KCC2 cells, thallium flux FluoZin-2 fluorescence;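 active = thallium flux slope and its plate-corrected score both differing from the plate sample mean at a set confidence after two filtering rounds, in either direction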;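 note: slope of fluorescence scaled to starting intensity during 10 to 20 s after thallium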
Target sequence (Q9H2X9 whole entry, looked up): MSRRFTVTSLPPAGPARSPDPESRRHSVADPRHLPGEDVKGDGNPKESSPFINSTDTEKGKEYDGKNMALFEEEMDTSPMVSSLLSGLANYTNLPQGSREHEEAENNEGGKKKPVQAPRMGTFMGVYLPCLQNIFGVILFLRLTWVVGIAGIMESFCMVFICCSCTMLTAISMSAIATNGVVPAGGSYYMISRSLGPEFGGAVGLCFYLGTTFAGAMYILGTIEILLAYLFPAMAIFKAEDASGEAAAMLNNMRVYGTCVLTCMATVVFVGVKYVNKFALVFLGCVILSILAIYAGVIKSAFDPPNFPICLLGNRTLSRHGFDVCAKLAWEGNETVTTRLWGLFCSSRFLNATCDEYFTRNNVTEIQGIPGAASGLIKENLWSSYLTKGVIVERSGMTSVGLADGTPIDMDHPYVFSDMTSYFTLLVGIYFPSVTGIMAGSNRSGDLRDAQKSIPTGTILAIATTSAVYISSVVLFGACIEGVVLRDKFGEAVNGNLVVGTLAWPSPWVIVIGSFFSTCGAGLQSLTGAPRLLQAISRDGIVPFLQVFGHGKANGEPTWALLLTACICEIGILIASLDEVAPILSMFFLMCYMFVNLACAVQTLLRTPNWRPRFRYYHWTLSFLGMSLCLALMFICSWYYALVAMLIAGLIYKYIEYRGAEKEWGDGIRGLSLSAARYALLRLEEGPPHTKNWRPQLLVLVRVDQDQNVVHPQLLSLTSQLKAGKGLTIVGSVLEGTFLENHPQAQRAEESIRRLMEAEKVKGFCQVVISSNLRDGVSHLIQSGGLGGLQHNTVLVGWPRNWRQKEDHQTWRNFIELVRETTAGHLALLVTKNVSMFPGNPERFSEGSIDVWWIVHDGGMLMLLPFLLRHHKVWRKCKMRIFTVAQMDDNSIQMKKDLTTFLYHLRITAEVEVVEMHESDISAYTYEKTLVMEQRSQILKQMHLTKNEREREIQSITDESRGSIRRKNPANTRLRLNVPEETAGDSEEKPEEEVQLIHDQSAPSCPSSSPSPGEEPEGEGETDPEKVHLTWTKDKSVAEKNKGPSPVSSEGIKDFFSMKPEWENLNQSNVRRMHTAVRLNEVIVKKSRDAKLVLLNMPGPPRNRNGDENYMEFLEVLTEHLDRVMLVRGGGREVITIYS
STAT3 activator: increases IL-6 driven STAT3 reporter signal. 190,000 tested, 0.91% active. AID 871. activation (% of control), % at 5.6 µM. U3A cells, IL-6 STAT3-luciferase reporter, luminescence; 100% = signal with IL-6 EC80 alone;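 active = activation above the screen-wide mean of compound activation plus 3 SD, cut at about 130% in these data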;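 note: 0% = background luminescence of wells with medium and substrate only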
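Assay system – human STAT1-deficient U3A cells with stable STAT3-luciferase reporter · Also added – IL-6 (33 ng/mL) · Schedule – compound 1 h, then IL-6 6 h at 37 °C · Technique – reporter luminescence signal · Evaluation – % activation versus median of IL-6-stimulated wells · Benchmarks – IL-6-only wells as 100% reference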
HSV augment: increases HSV replication in cells | HSV replication augmentation in cells, fold increase | maximum fold increase | 220,000 tested, 0.005% active; in the data active = maximum fold increase above about 1.5; inconclusive = no clear call, values can overlap the other calls; tested in PC3 cells
Numbers without * were called inactive; i = inactive; ? = inconclusive; . = no result shown.

SMILES	STAT3 blocker	STAT1 act	STAT1 blocker	Cl transport mod	STAT3 activator	HSV augment
COc1cccc(NC(=O)COC(=O)COc2ccccc2[N+](=O)[O-])c1	-6	99	1	0.15	104	i
CCOC(=O)C1(CC2CCCCO2)CCN(Cc2nc(C(C)C)cs2)CC1 (stereo unspecified)	-8	91	9	-0.12	110	i
COC(=O)Nc1snnc1C	2	100	0	-0.48	99	i
CCOC(=O)c1cc(C(=O)Nc2ccc(C)c(F)c2)nn1C	-18	135*	-40	0.82	116	i
Cc1ccc(CNC(=O)c2ccc(OCC3CCCO3)cc2)cc1 (stereo unspecified)	4	108	-9	0.024	95	i
Oc1ccc(Nc2nc(-c3ccc4ccccc4c3)cs2)cc1	8	109	-9	0.11	95	i
O=C(Nc1ccc(N2CCOCC2)cc1)c1ccc([N+](=O)[O-])cc1	21	113	-14	0.068	86	i
COc1ccc(C(=O)N2C(=S)NC(=O)/C2=C\c2ccc(C)cc2)cc1	-18	109	-11	7.9*	112	i
CCc1ccc(-c2cc(C(=O)Nn3cnnc3)c3ccccc3n2)cc1	82*	41	64*	0.39	32	i
O=C(O)c1ccc(/C=N/Nc2cccc(C(F)(F)F)c2)cc1	-7	149*	-55	-1.7	113	i
O=C(c1cc(-c2ccc(Cl)c(Cl)c2)on1)N1CCCC1	19	103	-2	0.65	85	i
O=C(Nc1ccccn1)C(=O)Nc1ccccn1	.	.	.	1	.	i
Cc1ccccc1NC(=O)/C=C/c1cccs1	10	129*	-34	.	95	i
CCc1ccc(-c2csc(NC(=O)COC(=O)CCc3nc4ccccc4s3)n2)cc1	-9	131*	-34	0.25	103	i
CCNC(=O)n1nccc1C(C)Oc1cccc(C(F)(F)F)c1 (stereo unspecified)	7	94	6	-2.1	96	i
Nc1ccc2oc(C3CCCCC3)nc2c1	-1	132*	-34	-0.54	106	i
Cc1nc(Nc2nc(=O)c3ccccc3n2C)nc2c(C)cccc12	-40	99	1	0.83	142*	.
Cc1cc(C)nc(SCc2cn3ccccc3n2)n1	.	.	.	-0.32	.	i
O=C(C1CC(c2ccc(F)cc2)=NO1)N1CCCCC1 (stereo unspecified)	10	132*	-35	0.75	96	i
COC(=O)c1ccc(CSc2ccc3nnc(-c4cccc(F)c4)n3n2)o1	13	92	9	-1.9	93	i
Cc1ccccc1/C=c1\s/c(=C\C(=O)C(C)(C)C)[nH]c1=O	11	91	6	10*	92	i
CN(C)S(=O)(=O)c1ccc(C(=O)NCCOc2ccccc2)cc1	-16	131*	-41	-0.67	116	i
CS(=O)(=O)Nc1ccc(C2=NN(S(=O)(=O)c3ccc(F)cc3)C(c3ccco3)C2)cc1 (stereo unspecified)	13	98	2	-0.4	94	i
Cc1cc(N)n2ncc(-c3cccc(Br)c3)c2n1	-16	142*	-46	.	115	i
Cc1ccc(NC(=O)CCSCCc2ccccn2)cc1	4	101	-3	-0.13	100	i
SMILES	STAT3 blocker	STAT1 act	STAT1 blocker	Cl transport mod	STAT3 activator	HSV augment
COc1ccc(C(=S)Nc2ccc(N(C)C)cc2)cc1	11	128	-30	0.027	95	i
CC(=O)Nc1cccc(-c2csc(Nc3ccccn3)n2)c1	18	143*	-49	.	87	i
O=C(NCc1ccncc1)C1CCCCC1	3	103	-4	0.78	97	i
COc1cc2c(cc1NC(=O)c1ccccc1F)CCCC2	-33	138*	-42	0.3	129	i
Fc1ccc(CSc2nncn2NCc2ccccc2)cc1	1	99	4	-1.7	101	i
C=CCNc1ncnc2c1[nH]c1ccc(C)cc12	34	139*	-43	0.64	74	i
Cc1cc2ncc(C(N)=O)cn2n1	6	109	-10	-0.04	103	i
COc1c(C)cccc1C(=O)Nc1ccc(CN2CCOCC2)cc1	-2	130*	-32	-0.019	103	i
O=C(O)CCC(=O)Nc1ccccc1C(=O)NCc1ccccc1	-4	102	-2	0.54	101	i
O=C(N/N=C/C(Br)=C/c1ccccc1)c1cc(-c2ccco2)[nH]n1	5	105	-5	0.35	101	i
c1ccc(CCc2nn3c(C4COc5ccccc5O4)nnc3s2)cc1 (stereo unspecified)	-3	103	-3	.	108	i
COC(=O)CCC(=O)COc1ccc(OC)cc1C#N	-12	130*	-33	1	113	i
CCCCSc1nnc2c(n1)[nH]c1ccccc12	21	140*	-43	-0.16	80	i
CSc1ccc(/C=N/N2CCN(Cc3ccccc3)CC2)cc1	2	114	-14	.	100	i
Cc1ccc(C(=O)CSc2nnc3ccccn23)c(C)c1	13	119	-24	0.2	93	i
CONC(=O)C1CCN(C(=O)OCc2ccccc2)CC1	17	116	-18	-1.2	90	i
C=CCN1C(=O)/C(=C/C=C2/N(CC)c3ccc(S(=O)(=O)N(C)C)cc3N2CC)SC1=S	16	99	0	-0.02	93	?
Cc1noc(C)c1COc1cccc(C(=O)N2CCc3ccccc32)c1	32	106	-8	-1.2	76	i
O=C(Nc1ccc2c(c1)CCC2)C1CCCN(c2ncccn2)C1 (stereo unspecified)	-2	144*	-47	.	106	i
CC(=O)OCC(=O)[C@@]12OC3(CCCC3)O[C@@H]1C[C@H]1[C@@H]3CCC4=CC(=O)C=C[C@]4(C)[C@@]3(F)[C@@H](O)C[C@@]12C	-1	129*	-32	-0.11	103	i
Cc1ccc2oc(-c3ccccc3)nc2c1	11	134*	-49	-1	91	i
CCN(CC)S(=O)(=O)c1cccc(-c2n[nH]c(=S)n2/N=C/c2ccc(OC)cc2)c1	4	103	-3	1.2	104	i
Cc1ccc(-c2nc3c4ccccc4ccn3c2CN2CCCCC2)cc1	.	.	.	-0.19	.	i
CCOC(=O)N=Nc1c2ccccc2c2nc3no[nH]c3nc12	68*	17	89*	3.5	46	i
CC(=O)N1CCN(c2ccc(NC(=O)c3ccc4c(c3)OCCO4)cc2)CC1	3	94	7	-0.38	101	i
Cc1ccc(/C=N/NC(=O)c2ccoc2C)s1	-10	139*	-44	2	109	i
Cc1ccc2nc(COc3ccc(Cl)cc3)cc(=O)n2c1	10	136*	-41	-2	101	i
Cc1ccc(Nc2ncnc3ccccc23)cc1	15	130*	-34	-1.8	89	i

Bioassay records (PubChem)
